Assay results pooled from the literature.
Protocols differ between the studies behind these lines.

`CN1CC[C@@H](c2c(O)cc(O)c3c(=O)cc(-c4ccc(C(F)(F)F)cc4Cl)oc23)[C@@H]1CO` has a Tmax of 3.9 h (human, plasma; oral, 100 mg, patients).
For `N#C[C@@]12C[C@@H]1[C@@H](n1cnc3c(N[C@@H](C4CCC4)C4CC4)nc(I)nc31)[C@H](O)[C@@H]2O`, the MRT(0-t) was 1.59 h (male Wistar rat, plasma; oral, 1 mg/kg).
The MRT(0-t) of `C[C@H]1[C@@H](O)O[C@@H]2O[C@@]3(C)CC[C@H]4[C@H](C)CC[C@@H]1[C@@]24OO3` is reported as 2.93 h (Sprague-Dawley rat, plasma; oral, 10 mg/kg).
`Cn1cc(Nc2nc(N)nc(-c3cccc(-n4ccc5cc(C6CC6)cc(F)c5c4=O)c3CO)n2)cn1` gave a Tmax of 2.52 h (human, plasma; oral, 300 mg, single dose, fasted, suspension).
The Tmax of `NS(=O)(=O)OC[C@@H]1C[C@@H](n2ccc3c(N[C@H]4CCc5ccccc54)ncnc32)C[C@@H]1O` is reported as 1.04 h (human, plasma; intravenous, 25 mg/m², patients).
`COc1ccc([C@@H]2Sc3ccccc3N(CCN(C)C)C(=O)[C@@H]2OC(C)=O)cc1` gave a fraction unbound of 0.89 (Sprague-Dawley rat, hepatocytes; 2 µM, 4 h, pH 7.4).
With `O=C1CC[C@H](N2Cc3cc(N4CCN(CC5CCN(c6ccc([C@@H]7c8ccc(O)cc8CC[C@@H]7c7ccccc7)cc6)CC5)CC4)ccc3C2=O)C(=O)N1` the MRT(0-inf) was 12 h (female Sprague-Dawley rat, plasma; oral, 20 mg/kg, fed).
The MRT of `O=C1c2ccncc2C(=O)c2c1[nH]c1ccccc21` is reported as 2.4 h (rat, plasma; intravenous, 1 mg/kg, single dose).
For `CC(C)NCC(O)COc1cccc2ccccc12` (stereo not shown), the fraction unbound was 0.88 (Sprague-Dawley rat, hepatocytes; 2 µM, 4 h, pH 7.4).
`COc1ccc([C@@H](O)c2cc(-c3ncnc4cc(N5CCOCC5)ccc34)c(F)cc2Cl)nn1` has a Tmax of 2.02 h (human, plasma; oral, 200 mg, single dose, patients).
